T cruzi inh: T. cruzi replication inhibition. AID 1885. inhibition, % (concentration not given with the values). T. cruzi beta-gal in NIH3T3, luminescence, 90 h. hit rate 1.4% among 300,000;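 active = mean inhibition across valid replicates above about 55%, limit read from the data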;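 note: signal also drops with host cell toxicity which is not excluded here; higher percent means less beta-gal luminescence so fewer parasites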
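System: Mouse NIH/3T3 fibroblasts infected with β-gal-expressing T. cruzi Tulahuen C4 | Quantity: NIH/3T3 cells, 5,000 per well | Reagent: 5000 reporter trypomastigotes per well | Dosing: Compound pinned at 50 nL/well, DMSO | Schedule: 3 h host attachment, then at least 90 h co-culture | Detection: GalScreen luminescence, 60 min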
HSF1 inh: HSF1 inhibition | AID 2098 | NIH3T3-HGL HSE-luciferase, MG132-induced, luminescence 8 h; active compounds read low | activity change, negative = inhibition, % at 7.5 µM (by protocol) | hit rate 0.77% among 300,000;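 active = more than half of replicate wells show activity change below -50%, luminescence cut by over half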;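 note: luciferase reports HSF-1 transcriptional activity via heat shock element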
Lmaj promast: inhibitors of Leishmania major promastigote growth; Leishmania major promastigotes, resazurin fluorescence viability; inhibition, % at 10 µM; hit rate 9% among 200,000; in the data active = inhibition above about 50%;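 note: promastigotes grown with compound for 44 hours at 28 °C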
HSF-1 act: increases HSF-1 driven luciferase reporter signal. NIH3T3-HGL HSF-1 luciferase reporter, MG132, 8 h; 100% = twice DMSO control signal. AID 504408. activation, % at 9 µM. hit rate 1.7% among 300,000;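 active = mean replicate activation of at least 50% with a set share of replicates each reaching 50%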
Hsp70 activator: transcriptional activators of Hsp70. HeLa Hsp70 promoter luciferase reporter, luminescence; scaled: vehicle 0, proteasome-inhibitor control 100%. activation, % at 10 µM. hit rate 0.04% among 200,000. AID 1203;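 active = activation above the mean across all tested compounds plus 3 SD, cutoff set per campaign, cut at about 5.5% in these data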
Each line names hits and unclear results; the compound was inactive in the other large screens. This excerpt belongs to a sample that is enriched for hits.

Cc1onc(-c2c(F)cccc2Cl)c1C(=O)ONC(=O)c1ccccc1	none (no result: Lmaj promast, Hsp70 activator)
COc1ccc(C(=O)NCCNc2nc3cc(C)c(C)cc3cc2C)cc1	none (no result: Lmaj promast, Hsp70 activator)
Fc1cccc(/C=N/Nc2ccc3ccccc3n2)c1	Lmaj promast 52
CCn1nc(C)cc1-c1nnc(Sc2ncc([N+](=O)[O-])s2)n1C	T cruzi inh 61, HSF-1 act 122 (no result: Lmaj promast, Hsp70 activator)
C=Cn1cc[n+](CC(=O)c2ccc(-c3ccccc3)cc2)c1	none (no result: Lmaj promast, Hsp70 activator)
CC(C)CC(=O)Nc1ccc2nn(-c3ccccc3)nc2c1	HSF-1 act 60
COc1ccc(/C=N/Nc2cc(C)nc3c(C)cccc23)cc1	T cruzi inh 74 (no result: Lmaj promast, Hsp70 activator)
C=CCn1c(=NC(=O)c2ccc(S(=O)(=O)N3CCc4ccccc4C3)cc2)sc2cc(S(N)(=O)=O)ccc21	none
COc1ccc(CN2CNc3nc4ccccc4n3C2)cc1	Lmaj promast 62
COc1ccc(-c2nnn(CC(=O)NCCc3c[nH]c4ccccc34)n2)cc1OC	none
Cc1ccc(-c2noc(CSc3nnc(Cc4cccs4)n3-c3ccccc3)n2)cc1	none
CC(C)N1CCN(Cc2ccc(-c3ccccc3)cc2)CC1CCO (stereo not given)	none (no result: Lmaj promast, Hsp70 activator)
Cc1ccc2nc(Cl)c(C#N)cc2c1	none
COc1cccc(NC(=O)CSc2nc(N)cc(N)n2)c1	HSF-1 act 66
COc1ccc(-n2cc(-c3ccccc3)c3c(N4CC(C)OC(C)C4)ncnc32)cc1 (stereo not given)	none
CCC1CCCCN1CCCNC(=O)CS(=O)(=O)Cc1nc(-c2cccc(OC)c2)oc1C (stereo not given)	none (no result: Lmaj promast, Hsp70 activator)
CCOc1ccc(C2=NNC(c3cccs3)=Nc3ccc(OC)cc32)cc1OCC	Lmaj promast 67
Cc1c(C(=O)OC(C)CCN(C)C)oc2ccccc12 (stereo not given)	T cruzi inh 57.3, Lmaj promast 85.4
CC(C)c1ccccc1NC(=S)NN(Cc1ccccc1)c1ccccc1	Lmaj promast 54
O=C(Nc1ccc(Br)cc1)c1cccc(-n2cnnn2)c1	none (no result: Lmaj promast, Hsp70 activator)
Cc1ccc(Cl)cc1N1CCN(C2CCCCC2NS(=O)(=O)c2ccccc2)CC1 (stereo not given)	HSF-1 act 76 (no result: Lmaj promast, Hsp70 activator)
Cc1[nH]c2ccccc2c1NC(=O)CN1CCN(C(=O)c2ccco2)CC1	none (no result: Lmaj promast, Hsp70 activator)
NNC(=S)NCc1ccccc1	none (no result: Lmaj promast, Hsp70 activator)
Cc1ccc2oc(-c3cccc(NC(=S)NC(=O)/C=C/c4ccco4)c3)nc2c1	Lmaj promast 100
COc1ccc(/C(N)=N/OC(=O)c2c(-c3ccccc3Cl)noc2C)cc1OC	T cruzi inh 56.8 (no result: Lmaj promast, Hsp70 activator)
O=C(Nc1nc(-c2ccncc2)cs1)c1ccco1	none
Cc1ccc(NC(=O)COC(=O)c2ccc([N+](=O)[O-])o2)cc1S(=O)(=O)N1CCCCCC1	none
C/C(N)=C(/C#N)C(=O)COC(=O)c1ccc(C#N)cc1	none
O=C(N/N=C/c1cc2c(cc1Br)OCO2)c1c[nH]c2ccccc12	T cruzi inh 62, Lmaj promast 80
CCSc1nc(-c2ccc(OC)cc2)cc(-c2ccccc2)c1C#N	none
CCCCn1c(NC(=O)c2ccccc2)nc2ccccc21	T cruzi inh 56, Lmaj promast 96
O=C1N(CCCN2C(=O)C3(OCCO3)c3ccccc32)c2ccccc2C12OCCO2	none
CCc1ccc(/C(C)=N/NC(=O)c2ccccn2)cc1	none
O=C(NCCc1c[nH]c2ccccc12)C(=O)NCC1OCCCN1S(=O)(=O)c1ccccc1 (stereo not given)	none
COCCCNCCCOc1ccc(C(C)(C)c2ccccc2)cc1	T cruzi inh 58, Lmaj promast 99
O=C(c1ccc(-c2ccc(Cl)cc2Cl)o1)N1CCOCC1	HSF-1 act 60
CCOc1cc(/C=C2\CCCc3c2nc2ccccc2c3C(=O)O)ccc1OC	HSF-1 act 56 (no result: Lmaj promast, Hsp70 activator)
C=CCn1c(O)c(N=NC(=S)Nc2ccc(OC)cc2)c2ccccc21	Lmaj promast 87.1
Clc1ccc(OCCCCSc2ncccn2)cc1	none
COc1ccc(CNc2oc(COc3ccc(Cl)cc3)nc2C#N)cc1	T cruzi inh 66
COc1cccc(/C=N/n2c(-c3cc(C)[nH]n3)n[nH]c2=S)c1O	none (no result: Lmaj promast, Hsp70 activator)
COc1ccc(C2NC(=O)NC(C)=C2C(C)=O)cc1 (stereo not given)	none
CCCc1nc(Nc2nc3ccccc3o2)nc(C)c1C(=O)OCC	HSF-1 act 63.9
c1cnc2ccc3ncccc3c2c1	none (no result: Lmaj promast, Hsp70 activator)
c1ccc(NCc2cccnc2)cc1	none (no result: T cruzi inh, HSF1 inh, HSF-1 act)
COc1ccc(NC2=Nc3ccccc3N3C2=Nc2c(c(C)nn2-c2ccc(C)cc2)C3c2cccnc2)cc1 (stereo not given)	HSF1 inh -81
Cc1noc(C)c1C(=O)N1CCc2ccccc21	none
OCC1(Cc2ccccc2)CCCN(Cc2cnn(-c3ccccc3)c2)C1 (stereo not given)	Lmaj promast 89
Cc1ccc2sc(NC(=O)C3CC3)nc2c1C	none (no result: Lmaj promast, Hsp70 activator)
CC1(C)CC(=O)N(c2ccc(C#N)cc2)C(=O)C1	none (no result: Lmaj promast, Hsp70 activator)
S=c1[nH]c(-c2ccc(Br)cc2)cn1CCc1ccccc1	HSF-1 act 62
COC(=O)C1=C(C)Nc2nc(SCc3ccccc3)[nH]c(=O)c2C1c1cccs1 (stereo not given)	none
COc1cc(CC(=O)N(c2ccccc2)c2nc(C)cs2)cc(OC)c1OC	HSF-1 act 62
COc1ccc2nc(Cl)c(C#N)cc2c1	HSF1 inh -65
Cc1cc(C)c2cc3c(N)c(C(=O)N4CCOCC4)sc3nc2c1	none
CC(=O)c1cc2c(cc1N/C(=N/S(=O)(=O)c1ccc(C)cc1)c1ccccc1)OCO2	Lmaj promast 58.8
O=c1[nH]cnc2c1cnn2Cc1ccccc1Cl	none (no result: Lmaj promast, Hsp70 activator)
Nc1c(N2CCCCC2)c2ccccc2oc1=O	none
CN(C)c1oc(-c2ccc(OCc3ccc(Cl)cc3)cc2)nc1C#N	T cruzi inh 63
CC(C)N1CCC(N2CCN(C3CCCC3)CC2CCO)CC1 (stereo not given)	HSF1 inh -56
Cc1noc(C)c1COC(=O)c1ccccc1Oc1ccccc1	HSF-1 act 57
Brc1ccc(/C=N/Nc2ccc3ccccc3n2)cc1	none
CCC(CO)NCc1ccc(Br)cc1 (stereo not given)	none
O=C(Nc1nnc(SCc2ccc(F)cc2)s1)c1cccnc1Cl	none
COc1ccc(CC(=O)N/N=C(\C)c2cccs2)cc1	none (no result: Lmaj promast, Hsp70 activator)
Cc1onc(-c2c(F)cccc2Cl)c1C(=O)OCC(=O)c1c(N)n(C)c(=O)n(C)c1=O	Lmaj promast 76.5
